Laboratory results taken from ChEMBL document CHEMBL1157765, “Synthesis of DOTA-conjugated multimeric [Tyr3]octreotide peptides via a combination of Cu(I)-catalyzed "click" cycloaddition and thio acid/sulfonyl azide "sulfo-click" amidation and their in vivo evaluation” (J Med Chem, 2010).

Assays:
Pancreas [1] = assay: Biodistribution in pancreas of BALB/c mouse bearing rat AR42J cells at 0.37 MBq, iv after 24 hrs; type: ADME, organism-based, AR-42J; details: in vivo
Summary of the method: (§1)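 AR42J tumor grown in right flank of male BALB/c nude mice (20-25 g, 6-8 weeks) by sc injection of 5 × 10⁶ cells; used after ~2 weeks at 4-6 mm diameter. Groups of five received 0.37 MBq (0.1 μg) ¹¹¹In-DOTA conjugate iv via tail vein (labeled in 0.25 M NH₄OAc pH 5.5, 95 °C, 15 min). Tissues dissected at 2, 6 or 24 h, weighed, γ-counted against 1% injected-activity standards; %ID/g, mean ± SD.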

[2] = Biodistribution in tumor of BALB/c mouse bearing rat AR42J cells at 0.37 MBq, iv after 2 hrs; type: ADME, organism-based, Neoplasm, AR-42J; details: in vivo; summary of the method: as §1
Pancreas [3] = assay: Biodistribution in pancreas of BALB/c mouse bearing rat AR42J cells at 0.37 MBq, iv after 2 hrs; type: ADME, organism-based, AR-42J; details: in vivo; summary of the method: as §1
Blood [4] = assay: Biodistribution in blood of BALB/c mouse bearing rat AR42J cells at 0.37 MBq, iv after 2 hrs under cold condition; type: ADME, organism-based, AR-42J; details: in vivo
Summary of the method: (§2)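 Receptor block: groups of three AR42J tumor-bearing male BALB/c nude mice co-injected iv via tail vein with 0.37 MBq (0.1 μg) ¹¹¹In-DOTA conjugate plus 50 μg octreotide. Killed by CO₂/O₂ at 2 h; blood, tumor and tissues dissected, weighed and γ-counted against 1% injected-activity standards; %ID/g reported as mean ± SD.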

Liver [5] = assay: Biodistribution in liver of BALB/c mouse bearing rat AR42J cells at 0.37 MBq, iv after 6 hrs; type: ADME, organism-based, AR-42J; details: in vivo; summary of the method: as §1
Pancreas [6] = assay: Biodistribution in pancreas of BALB/c mouse bearing rat AR42J cells at 0.37 MBq, iv after 2 hrs under cold condition; type: ADME, organism-based, AR-42J; details: in vivo; summary of the method: as §2
Kidney [7] = assay: Biodistribution in kidney of BALB/c mouse bearing rat AR42J cells at 0.37 MBq, iv after 24 hrs; type: ADME, organism-based, AR-42J; details: in vivo; summary of the method: as §1
[8] = Biodistribution in adrenal gland of BALB/c mouse bearing rat AR42J cells at 0.37 MBq, iv after 24 hrs; type: ADME, organism-based, AR-42J; details: in vivo; summary of the method: as §1
[9] = Octanol-water partition coefficient, log D at pH 7.4; type: physicochemical
Summary of the method: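 ¹¹¹In-labeled conjugate (~148 kBq) in PBS pH 7.4 mixed 1:1 with n-octanol and shaken 2 min. Phases separated by centrifugation (5 min, 250g); triplicate aliquots of each layer γ-counted. log D = log₁₀(octanol counts/aqueous counts), from at least two independent experiments.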

[10] = Biodistribution in tumor of BALB/c mouse bearing rat AR42J cells at 0.37 MBq, iv after 2 hrs under cold condition; type: ADME, organism-based, Neoplasm, AR-42J; details: in vivo; summary of the method: as §2
Kidney [11] = assay: Biodistribution in kidney of BALB/c mouse bearing rat AR42J cells at 0.37 MBq, iv after 6 hrs; type: ADME, organism-based, AR-42J; details: in vivo; summary of the method: as §1
[12] = Biodistribution in adrenal gland of BALB/c mouse bearing rat AR42J cells at 0.37 MBq, iv after 2 hrs; type: ADME, organism-based, AR-42J; details: in vivo; summary of the method: as §1
Liver [13] = assay: Biodistribution in liver of BALB/c mouse bearing rat AR42J cells at 0.37 MBq, iv after 2 hrs; type: ADME, organism-based, AR-42J; details: in vivo; summary of the method: as §1
[14] = molecular target: Somatostatin receptor type 2 (Rattus norvegicus, UniProt P30680); assay: Displacement of [111In]DOTA0,Tyr3]octreotide from SSTR2 receptor in rat AR42J cells; type: cell-based, AR-42J
Chain of Somatostatin receptor type 2 (P30680 whole entry): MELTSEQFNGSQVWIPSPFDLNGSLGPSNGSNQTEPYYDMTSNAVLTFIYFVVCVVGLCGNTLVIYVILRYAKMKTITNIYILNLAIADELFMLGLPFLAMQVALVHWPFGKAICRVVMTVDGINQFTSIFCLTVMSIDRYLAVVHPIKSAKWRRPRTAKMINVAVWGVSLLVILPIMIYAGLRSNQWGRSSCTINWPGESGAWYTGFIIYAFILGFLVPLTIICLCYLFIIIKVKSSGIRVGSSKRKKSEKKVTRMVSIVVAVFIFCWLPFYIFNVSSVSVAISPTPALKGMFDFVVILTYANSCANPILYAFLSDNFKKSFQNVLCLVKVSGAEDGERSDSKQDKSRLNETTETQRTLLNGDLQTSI
Summary of the method: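 AR42J cells (DMEM, 10% FCS, 37 °C, 5% CO₂) seeded 8 × 10⁵/well and grown to confluence, washed with DMEM + 0.1% BSA. Incubated 3 h at 37 °C with [¹¹¹In-DOTA⁰,Tyr³]octreotide tracer (40 000 dpm) and unlabeled peptide at 0.1-300 nM. Washed twice; cell-bound activity γ-counted. IC₅₀ from fitted sigmoidal displacement curves with 95% CI.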

Stomach [15] = assay: Biodistribution in stomach of BALB/c mouse bearing rat AR42J cells at 0.37 MBq, iv after 6 hrs; type: ADME, organism-based, AR-42J; details: in vivo; summary of the method: as §1
[16] = Biodistribution in tumor of BALB/c mouse bearing rat AR42J cells at 0.37 MBq, iv after 6 hrs; type: ADME, organism-based, Neoplasm, AR-42J; details: in vivo; summary of the method: as §1
Stomach [17] = assay: Biodistribution in stomach of BALB/c mouse bearing rat AR42J cells at 0.37 MBq, iv after 24 hrs; type: ADME, organism-based, AR-42J; details: in vivo; summary of the method: as §1
Stomach [18] = assay: Biodistribution in stomach of BALB/c mouse bearing rat AR42J cells at 0.37 MBq, iv after 2 hrs; type: ADME, organism-based, AR-42J; details: in vivo; summary of the method: as §1
Stomach [19] = assay: Biodistribution in stomach of BALB/c mouse bearing rat AR42J cells at 0.37 MBq, iv after 2 hrs under cold condition; type: ADME, organism-based, AR-42J; details: in vivo; summary of the method: as §2
Blood [20] = assay: Biodistribution in blood of BALB/c mouse bearing rat AR42J cells at 0.37 MBq, iv after 24 hrs; type: ADME, organism-based, AR-42J; details: in vivo; summary of the method: as §1
[21] = Biodistribution in tumor of BALB/c mouse bearing rat AR42J cells at 0.37 MBq, iv after 24 hrs; type: ADME, organism-based, Neoplasm, AR-42J; details: in vivo; summary of the method: as §1
Blood [22] = assay: Biodistribution in blood of BALB/c mouse bearing rat AR42J cells at 0.37 MBq, iv after 2 hrs; type: ADME, organism-based, AR-42J; details: in vivo; summary of the method: as §1
[23] = Biodistribution in adrenal gland of BALB/c mouse bearing rat AR42J cells at 0.37 MBq, iv after 2 hrs under cold condition; type: ADME, organism-based, AR-42J; details: in vivo; summary of the method: as §2
Pancreas [24] = assay: Biodistribution in pancreas of BALB/c mouse bearing rat AR42J cells at 0.37 MBq, iv after 6 hrs; type: ADME, organism-based, AR-42J; details: in vivo; summary of the method: as §1
Blood [25] = assay: Biodistribution in blood of BALB/c mouse bearing rat AR42J cells at 0.37 MBq, iv after 6 hrs; type: ADME, organism-based, AR-42J; details: in vivo; summary of the method: as §1
Kidney [26] = assay: Biodistribution in kidney of BALB/c mouse bearing rat AR42J cells at 0.37 MBq, iv after 2 hrs; type: ADME, organism-based, AR-42J; details: in vivo; summary of the method: as §1
Kidney [27] = assay: Biodistribution in kidney of BALB/c mouse bearing rat AR42J cells at 0.37 MBq, iv after 2 hrs under cold condition; type: ADME, organism-based, AR-42J; details: in vivo; summary of the method: as §2
Liver [28] = assay: Biodistribution in liver of BALB/c mouse bearing rat AR42J cells at 0.37 MBq, iv after 2 hrs under cold condition; type: ADME, organism-based, AR-42J; details: in vivo; summary of the method: as §2
[29] = Biodistribution in adrenal gland of BALB/c mouse bearing rat AR42J cells at 0.37 MBq, iv after 6 hrs; type: ADME, organism-based, AR-42J; details: in vivo; summary of the method: as §1
Liver [30] = assay: Biodistribution in liver of BALB/c mouse bearing rat AR42J cells at 0.37 MBq, iv after 24 hrs; type: ADME, organism-based, AR-42J; details: in vivo; summary of the method: as §1

| Compound | Drug uptake (Pancreas [1]) [% ID/g] | Drug uptake [2] [% ID/g] | Drug uptake (Pancreas [3]) [% ID/g] | Drug uptake (Blood [4]) [% ID/g] | Drug uptake (Liver [5]) [% ID/g] | Drug uptake (Pancreas [6]) [% ID/g] | Drug uptake (Kidney [7]) [% ID/g] | Drug uptake [8] [% ID/g] | logD [9] | Drug uptake [10] [% ID/g] | Drug uptake (Kidney [11]) [% ID/g] | Drug uptake [12] [% ID/g] | Drug uptake (Liver [13]) [% ID/g] | IC50 [14] [nM] | Drug uptake (Stomach [15]) [% ID/g] | Drug uptake [16] [% ID/g] | Drug uptake (Stomach [17]) [% ID/g] | Drug uptake (Stomach [18]) [% ID/g] | Drug uptake (Stomach [19]) [% ID/g] | Drug uptake (Blood [20]) [% ID/g] | further results |
| --- | --- | --- | --- | --- | --- | --- | --- | --- | --- | --- | --- | --- | --- | --- | --- | --- | --- | --- | --- | --- | --- |
| C[C@@H](O)[C@@H]1NC(=O)[C@H](CCCCN)NC(=O)[C@@H](Cc2c[nH]c3ccccc23)NC(=O)[C@H](Cc2ccc(O)cc2)NC(=O)[C@@H](NC(=O)[C@@H](Cc2ccccc2)NC(=O)CCCCCn2cc(COc3cccc(C(=O)NS(=O)(=O)CCNC(=O)CN4CCN(CC(=O)O)CCN(CC(=O)O)CCN(CC(=O)O)CC4)c3)nn2)CSSC[C@@H](C(=O)N[C@H](CO)[C@@H](C)O)NC1=O | 0.17 | 42.33 | 2.92 | 3.46 | 0.22 | 1.07 | 2.53 | 0.63 | -2.2 | 4.82 | 10.96 | 1.86 | 0.52 | 1.32 | 6.11 | 21.32 | 2.83 | 7.54 | 2.16 | 0.04 | Drug uptake [21]: 10.75 % ID/g; Drug uptake (Blood [22]): 0.27 % ID/g; Drug uptake [23]: 2.38 % ID/g; Drug uptake (Pancreas [24]): 0.63 % ID/g; Drug uptake (Blood [25]): 0.13 % ID/g; Drug uptake (Kidney [26]): 54.19 % ID/g; Drug uptake (Kidney [27]): 62.74 % ID/g; Drug uptake (Liver [28]): 3.61 % ID/g; Drug uptake [29]: 0.78 % ID/g; Drug uptake (Liver [30]): 0.09 % ID/g |
| C[C@@H](O)[C@@H]1NC(=O)[C@H](CCCCN)NC(=O)[C@@H](Cc2c[nH]c3ccccc23)NC(=O)[C@H](Cc2ccc(O)cc2)NC(=O)[C@@H](NC(=O)[C@@H](Cc2ccccc2)NC(=O)CCCCCn2cc(COc3cc(OCc4cn(CCCCCC(=O)N[C@H](Cc5ccccc5)C(=O)N[C@H]5CSSC[C@@H](C(=O)N[C@H](CO)[C@@H](C)O)NC(=O)[C@H]([C@@H](C)O)NC(=O)[C@H](CCCCN)NC(=O)[C@@H](Cc6c[nH]c7ccccc67)NC(=O)[C@H](Cc6ccc(O)cc6)NC5=O)nn4)cc(C(=O)NS(=O)(=O)CCNC(=O)CN4CCN(CC(=O)O)CCN(CC(=O)O)CCN(CC(=O)O)CC4)c3)nn2)CSSC[C@@H](C(=O)N[C@H](CO)[C@@H](C)O)NC1=O | 0.36 | 25.31 | 2.96 | 2.31 | 14.92 | 1.18 | 11.74 | 1.27 | -1.79 | 5.55 | 65.61 | 2.69 | 18.67 | 2.45 | 7.78 | 30.91 | 2.97 | 10.21 | 3.46 | 0.17 | Drug uptake [21]: 12.14 % ID/g; Drug uptake (Blood [22]): 1.52 % ID/g; Drug uptake [23]: 1.56 % ID/g; Drug uptake (Pancreas [24]): 1.69 % ID/g; Drug uptake (Blood [25]): 0.86 % ID/g; Drug uptake (Kidney [26]): 92.2 % ID/g; Drug uptake (Kidney [27]): 57.78 % ID/g; Drug uptake (Liver [28]): 22.67 % ID/g; Drug uptake [29]: 2.49 % ID/g; Drug uptake (Liver [30]): 5.54 % ID/g |
| C[C@@H](O)[C@@H]1NC(=O)[C@H](CCCCN)NC(=O)[C@@H](Cc2c[nH]c3ccccc23)NC(=O)[C@H](Cc2ccc(O)cc2)NC(=O)[C@@H](NC(=O)[C@@H](Cc2ccccc2)NC(=O)CCCCCn2cc(CO)nn2)CSSC[C@@H](C(=O)N[C@H](CO)[C@@H](C)O)NC1=O | – | – | – | – | – | – | – | – | -3.59 | – | – | – | – | – | – | – | – | – | – | – | – |
